Test results reported in ChEMBL document CHEMBL1817582, “Optimization of the in vitro cardiac safety of hydroxamate-based histone deacetylase inhibitors” (J Med Chem, 2011).

How the values were obtained:
[1] = Dissociation constant, pKa of the compound; type: physicochemical
[2] = Clearance in nude mouse xenografted with human HCT116 cells at 5 mg/kg, iv; type: ADME, organism-based, HCT-116; design: dose 5 mg/kg, route intravenous; conditions: in vivo
Procedure, shortened: (§1)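 Pharmacokinetics in naive Sprague-Dawley rats and in HCT116 tumor-bearing nude mice after single iv or oral dosing. Parameters reported as means: AUC, clearance, Vss, half-life, Cmax and oral bioavailability (F%).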

[3] = Oral bioavailability in nude mouse xenografted with human HCT116 cells at 20 mg/kg; type: ADME, organism-based, HCT-116; conditions: in vivo; procedure, shortened: as §1
[4] = Cmax in nude mouse xenografted with human HCT116 cells at 20 mg/kg, po; type: ADME, organism-based, HCT-116; design: dose 20 mg/kg, route oral; conditions: in vivo; procedure, shortened: as §1
[5] = AUC in nude mouse xenografted with human HCT116 cells at 5 mg/kg, iv; type: ADME, organism-based, HCT-116; design: dose 5 mg/kg, route intravenous; conditions: in vivo; procedure, shortened: as §1
Rattus norvegicus [6] = assay: Oral bioavailability in Sprague-Dawley rat at 10 mg/kg; type: ADME, organism-based; conditions: in vivo; procedure, shortened: as §1
[7] = Half life in Sprague-Dawley rat at 5 mg/kg, iv; type: ADME, organism-based; design: dose 5 mg/kg, route intravenous; conditions: in vivo; procedure, shortened: as §1
[8] = Metabolic stability in plasma of nude mouse xenografted with human HCT116 cells assessed as compound remaining after 3 hrs; type: ADME, cell-free, HCT-116; conditions: read-out: Stability
Procedure, shortened: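 Compound incubated in mouse plasma for three hours; percentage of compound remaining measured.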

Rattus norvegicus [9] = assay: AUC in Sprague-Dawley rat at 5 mg/kg, iv; type: ADME, organism-based, Plasma; design: dose 5 mg/kg, route intravenous; conditions: in vivo; procedure, shortened: as §1
[10] = Clearance in Sprague-Dawley rat at 5 mg/kg, iv; type: ADME, organism-based; design: dose 5 mg/kg, route intravenous; conditions: in vivo; procedure, shortened: as §1
[11] = Half life in nude mouse xenografted with human HCT116 cells at 5 mg/kg, iv; type: ADME, organism-based, HCT-116; design: dose 5 mg/kg, route intravenous; conditions: in vivo; procedure, shortened: as §1
[12] = Volume of distribution at steady state in Sprague-Dawley rat at 5 mg/kg, iv; type: ADME, organism-based; design: dose 5 mg/kg, route intravenous; conditions: in vivo, read-out: Vdss; procedure, shortened: as §1
[13] = Cmax in Sprague-Dawley rat at 10 mg/kg, po; type: ADME, organism-based; design: dose 10 mg/kg, route oral; conditions: in vivo; procedure, shortened: as §1
Rattus norvegicus [14] = assay: AUC in Sprague-Dawley rat at 10 mg/kg, po; type: ADME, organism-based, Plasma; design: dose 10 mg/kg, route oral; conditions: in vivo; procedure, shortened: as §1
[15] = Volume of distribution at steady state in nude mouse xenografted with human HCT116 cells at 5 mg/kg, iv; type: ADME, organism-based, HCT-116; design: dose 5 mg/kg, route intravenous; conditions: in vivo, read-out: Vdss; procedure, shortened: as §1
[16] = AUC in nude mouse xenografted with human HCT116 cells at 20 mg/kg, po; type: ADME, organism-based, HCT-116; design: dose 20 mg/kg, route oral; conditions: in vivo; procedure, shortened: as §1
[17] = Clearance in Sprague-Dawley rat at 2 mg/kg, iv; type: ADME, organism-based; design: dose 2 mg/kg, route intravenous; conditions: in vivo; procedure, shortened: as §1
[18] = Solubility of compound at pH 6.8; type: physicochemical; conditions: buffer
[19] = AUC in Sprague-Dawley rat at 2 mg/kg, iv; type: ADME, organism-based; design: dose 2 mg/kg, route intravenous; conditions: plasma; procedure, shortened: as §1
[20] = Half life in Sprague-Dawley rat at 2 mg/kg, iv; type: ADME, organism-based; design: dose 2 mg/kg, route intravenous; conditions: in vivo; procedure, shortened: as §1
[21] = Volume of distribution at steady state in Sprague-Dawley rat at 2 mg/kg, iv; type: ADME, organism-based; design: dose 2 mg/kg, route intravenous; conditions: in vivo, read-out: Vdss; procedure, shortened: as §1
Homo sapiens = assay: Plasma concentration in human at 800 mg, po administered as single dose; conditions: in vivo
Canis familiaris = assay: Plasma concentration in dog at 150 mg/kg, po administered as single dose; type: ADME, organism-based, Canis lupus familiaris; design: dose 150 mg/kg, route oral; conditions: in vivo

Compound `Cc1[nH]c2ccccc2c1CCN(Cc1ccc(/C=C/C(=O)NO)cc1)CC(F)F` has a pKa [1] of 4.65.

With `O=C(/C=C/c1ccc(CN(CCc2c[nH]c3ccccc23)CC(F)(F)F)cc1)NO` the pKa [1] was 3.2.

Work on `CCCN(CCc1c[nH]c2ccccc12)Cc1ccc(/C=C/C(=O)NO)cc1` yielded a pKa [1] of 7.9.

Compound `Cc1[nH]c2ccccc2c1CCN(CCC(F)F)Cc1ccc(/C=C/C(=O)NO)cc1` has a pKa [1] of 5.8.

In the case of `O=C(/C=C/c1ccc(CN(CCc2c[nH]c3ccccc23)CCC(F)(F)F)cc1)NO`, the pKa [1] is reported as 4.75.

Work on `CC(C)N(CCc1c(C(C)(C)O)[nH]c2ccccc12)Cc1ccc(/C=C/C(=O)NO)cc1` yielded a clearance [2] of 176 mL/min/kg, a bioavailability [3] of 4% and a Cmax [4] of 56 nM. It also gave an AUC [5] of 0.463 µM·h, an F (Rattus norvegicus [6]) of 5% and a half-life [7] of 1.3 h. The remaining at 3 h [8] was 54%, the AUC (Rattus norvegicus [9]) was 1.307 µM·h and the clearance [10] was 66 mL/min/kg. For the same compound, the half-life [11] was 1 h, the Vd [12] was 7 L/kg and the Cmax [13] was 204 nM. For the same compound, the AUC (Rattus norvegicus [14]) was 0.336 µM·h, the Vd [15] was 5.9 L/kg and the AUC [16] was 0.0653 µM·h.

`CC(C)(C)c1[nH]c2ncccc2c1CCNCc1ccc(/C=C/C(=O)NO)cc1` gave a clearance [2] of 95 mL/min/kg, a bioavailability [3] of 4% and a Cmax [4] of 849 nM. The AUC [5] was 2.44 µM·h, the half-life [11] was 3.3 h and the Vd [15] was 4.5 L/kg. It also gave an AUC [16] of 0.474 µM·h.

`Cc1nn2ccccc2c1CCNCc1ccc(/C=C/C(=O)NO)cc1` gave a clearance [2] of 46.4 mL/min/kg, a bioavailability [3] of 2% and a clearance [17] of 36.5 mL/min/kg. It also gave a Cmax [4] of 202 nM, an AUC [5] of 5.1 µM·h and a half-life [11] of 1.44 h. For the same compound, the solubility [18] was over 1000 µg/mL, the Cmax [13] was 61 nM and the AUC [19] was 2.56 µM·h. For the same compound, the Vd [15] was 1.46 L/kg, the half-life [20] was 0.915 h and the Vd [21] was 1.99 L/kg. It also gave an AUC [16] of 0.362 µM·h.

`O=C(/C=C/c1ccc(CNCCc2c[nH]c3ccccc23)cc1)NO` gave a pKa [1] of 7.65.

Work on `O=C(/C=C/c1ccc(CN(CCO)CCc2c[nH]c3ccccc23)cc1)NO` [DACINOSTAT] yielded a pKa [1] of 7.5.

With `O=C(CCCCCCC(=O)Nc1ccccc1)NO` [VORINOSTAT] the concentration (Homo sapiens) was 1580 nM and the concentration (Canis familiaris) was 960 nM.
